Results on 9 compounds are retold here after ChEMBL document CHEMBL4130528, “Serotonin Analogues as Inhibitors of Breast Cancer Cell Growth” (ACS Med Chem Lett, 2017).

Active and inactive are the calls of the source. No cut-off for these calls is given here.

For data set [1], the system named is MDA-MB-231. Put plainly: Cytotoxicity against human MDA-MB-231 cells assessed as reduction in cell viability by cell titer 96 aqueous one solution based assay. It counts as functional. In outline: (§1)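 MDA-MB-231 and MCF-7 breast cancer cells were treated with increasing concentrations of compound. Viability was read by MTS assay, and IC50 values were derived from the concentration–response data.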

For data set [2], the system named is MCF7. Briefly: Cytotoxicity against human MCF7 cells assessed as reduction in cell viability by cell titer 96 aqueous one solution based assay. It counts as functional. In short, it runs like this: as §1
For data set [3], the system named is MDA-MB-231. Put plainly: Cytotoxicity against human MDA-MB-231 cells assessed as reduction in cell viability after 24 to 72 hrs by cell titer 96 aqueous one solution based assay. Format: functional. In short, it runs like this: (§2)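 Triple-negative breast cancer cells were incubated with compound for 24, 48 or 72 h. Viability was then measured by MTS assay across a concentration series.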

Data set [4] deals with MDA-MB-231. Briefly: Cytotoxicity against human MDA-MB-231 cells assessed as reduction in cell viability up to 10 uM in serum-free medium by cell titer 96 aqueous one solution based assay. Format: functional. In short, it runs like this:
(§3)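 Viability was measured by MTS after treating triple-negative breast cancer cells in serum-free medium, either alone or with BSA added to the serum-free medium, across a concentration series.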

Data set [5] has as its system MDA-MB-231. Briefly: Induction of apoptosis in human MDA-MB-231 cells assessed as increase in caspase 3/7 activity by Caspase-Glo 3/7 luciferase-based assay. It counts as functional, cell-based. In outline:
(§4)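 Cells were treated with a range of compound concentrations. Apoptosis was read as caspase-3/7 activity using a luciferase-based luminescent assay.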

The test system of data set [6] is MDA-MB-231. Put plainly: Induction of apoptosis in human MDA-MB-231 cells assessed as increase in cleaved PARP level up to 10 uM by Western blot analysis. It counts as functional, cell-based. In short, it runs like this:
(§5)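 Cells were treated with a range of compound concentrations. Apoptosis was assessed by Western blot detection of cleaved poly-ADP ribose polymerase (PARP).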
(Immunoblotting shows a protein as a band on a membrane.)

Data set [7] relates to MDA-MB-157. Briefly: Cytotoxicity against human MDA-MB-157 cells assessed as reduction in cell viability up to 10 uM after 24 to 72 hrs by cell titer 96 aqueous one solution based assay. Format: functional. In short, it runs like this:
as §2

Data set [8] relates to MDA-MB-157. Briefly: Cytotoxicity against human MDA-MB-157 cells assessed as reduction in cell viability up to 10 uM in serum-free medium by cell titer 96 aqueous one solution based assay. Format: functional. In short, it runs like this: as §3
Data set [9] has as its system MDA-MB-157. Put plainly: Cytotoxicity against human MDA-MB-157 cells assessed as reduction in cell viability up to 10 uM in presence of bovine serum albumin by cell titer 96 aqueous one solution based assay. It counts as functional. In short, it runs like this:
as §3

In data set [10] the test system is MDA-MB-157. Briefly: Induction of apoptosis in human MDA-MB-157 cells assessed as increase in caspase 3/7 activity up to 10 uM by Caspase-Glo 3/7 luciferase-based assay. Format: functional, cell-based. In outline:
as §4

The subject of data set [11] is MDA-MB-157. Briefly: Induction of apoptosis in human MDA-MB-157 cells assessed as increase in cleaved PARP level up to 10 uM by Western blot analysis. It counts as functional, cell-based. In short, it runs like this: as §5
Data set [12] has as its target T1, AMP-activated protein kinase, AMPK (Homo sapiens) (UniProt P54646+O43741+P54619+Q9UGJ0+Q9Y478+Q13131+Q9UGI9). Put plainly: Increase in AMPK phosphorylation at T172 in human MDA-MB-231 cells at 20 uM after 12 hrs by RPPA analysis. It counts as cell-based.
For data set [13], the target named is T1, AMP-activated protein kinase, AMPK (Homo sapiens). Put plainly: Increase in AMPK phosphorylation at T172 in human MCF7 cells at 20 uM after 12 hrs by RPPA analysis. It counts as cell-based.
The target in data set [14] is T2, Acetyl-CoA carboxylase (Homo sapiens) (UniProt Q13085+O00763). Put plainly: Increase in ACC phosphorylation at Ser79 in human MDA-MB-231 cells at 20 uM after 12 hrs by RPPA analysis. Format: cell-based.
For data set [15], the target named is T2, Acetyl-CoA carboxylase (Homo sapiens). Briefly: Increase in ACC phosphorylation at Ser79 in human MCF7 cells at 20 uM after 12 hrs by RPPA analysis. Format: cell-based.
Data set [16] concerns MDA-MB-231. Briefly: Inhibition of mTORC1 signaling in human MDA-MB-231 cells assessed as reduction in p70S6K phosphorylation at Thr389 at 20 uM after 12 hrs by RPPA analysis. It counts as cell-based.
Data set [17] relates to MDA-MB-231. Briefly: Inhibition of mTORC1 signaling in human MDA-MB-231 cells assessed as reduction in S6 phosphorylation at Ser235 at 20 uM after 12 hrs by RPPA analysis. Format: cell-based.
The test system of data set [18] is MDA-MB-231. Briefly: Inhibition of mTORC1 signaling in human MDA-MB-231 cells assessed as reduction in S6 phosphorylation at Ser236 at 20 uM after 12 hrs by RPPA analysis. Format: cell-based.
Data set [19] concerns MDA-MB-231. Briefly: Inhibition of mTORC1 signaling in human MDA-MB-231 cells assessed as reduction in S6 phosphorylation at Ser240 at 20 uM after 12 hrs by RPPA analysis. Format: cell-based.
Data set [20] has as its system MDA-MB-231. Put plainly: Inhibition of mTORC1 signaling in human MDA-MB-231 cells assessed as reduction in S6 phosphorylation at Ser244 at 20 uM after 12 hrs by RPPA analysis. It counts as cell-based.
The subject of data set [21] is MDA-MB-231. Briefly: Effect on total p70S6K level in human MDA-MB-231 cells at 20 uM after 12 hrs by RPPA analysis. It counts as cell-based. To be noted: mda-mb-231, 12 h.
The test system of data set [22] is MDA-MB-231. Put plainly: Effect on total S6 level in human MDA-MB-231 cells at 20 uM after 12 hrs by RPPA analysis. Format: cell-based. To be noted: mda-mb-231, 12 h.
Data set [23] concerns MDA-MB-231. Briefly: Inhibition of mTORC1 signaling in human MDA-MB-231 cells assessed as reduction in […] at 10 uM by Western blot analysis. It counts as cell-based.
In data set [24] the test system is MDA-MB-157. Put plainly: Inhibition of mTORC1 signaling in human MDA-MB-157 cells assessed as reduction in […] at 10 uM by Western blot analysis. Format: cell-based.
Data set [25] deals with MDA-MB-231. Put plainly: Inhibition of PI3K/AKT in human MDA-MB-231 cells assessed as reduction in mTOR phosphorylation at Ser2448 at 20 uM after 12 hrs by RPPA analysis. It counts as cell-based.
Data set [26] deals with MCF7. Briefly: Inhibition of PI3K/AKT in human MCF7 cells assessed as reduction in mTOR phosphorylation at Ser2448 at 20 uM after 12 hrs by RPPA analysis. It counts as cell-based.
For data set [27], the system named is MDA-MB-231. Put plainly: Inhibition of PI3K/AKT in human MDA-MB-231 cells assessed as reduction in mTOR phosphorylation at Ser2448 up to 10 uM by Western blot analysis. Format: cell-based.
Data set [28] has as its system MDA-MB-157. Briefly: Inhibition of PI3K/AKT in human MDA-MB-157 cells assessed as reduction in mTOR phosphorylation at Ser2448 up to 10 uM by Western blot analysis. It counts as cell-based.
Data set [29] relates to MDA-MB-231. Put plainly: Inhibition of mTORC1 signaling in human MDA-MB-231 cells assessed as alanine accumulation after 7 to 24 hrs by 1H-MRS analysis. It counts as cell-based. In short, it runs like this:
(§6)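 MDA-MB-231 cells were treated for 7 or 24 h, and intracellular metabolites were profiled by 1H-MRS. Treated and untreated groups were compared by principal component analysis.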

In data set [30] the test system is MDA-MB-231. Put plainly: Inhibition of mTORC1 signaling in human MDA-MB-231 cells assessed as aspartate accumulation after 7 to 24 hrs by 1H-MRS analysis. Format: cell-based. In short, it runs like this:
as §6

Data set [31] has as its system MDA-MB-231. Put plainly: Inhibition of mTORC1 signaling in human MDA-MB-231 cells assessed as glutamine accumulation after 7 to 24 hrs by 1H-MRS analysis. Format: cell-based. In outline: as §6
Data set [32] has as its system MDA-MB-231. Put plainly: Inhibition of mTORC1 signaling in human MDA-MB-231 cells assessed as proline accumulation after 7 to 24 hrs by 1H-MRS analysis. It counts as cell-based. In outline: as §6
Data set [33] concerns MDA-MB-231. Put plainly: Inhibition of mTORC1 signaling in human MDA-MB-231 cells assessed as glycine accumulation after 7 to 24 hrs by 1H-MRS analysis. It counts as cell-based. In short, it runs like this:
as §6

In data set [34] the test system is MDA-MB-231. Put plainly: Inhibition of mTORC1 signaling in human MDA-MB-231 cells assessed as phenylalanine accumulation after 7 to 24 hrs by 1H-MRS analysis. Format: cell-based. In short, it runs like this:
as §6

In data set [35] the test system is MDA-MB-231. Briefly: Inhibition of mTORC1 signaling in human MDA-MB-231 cells assessed as tyrosine accumulation after 7 to 24 hrs by 1H-MRS analysis. It counts as cell-based. In outline: as §6
In data set [36] the test system is MDA-MB-231. Briefly: Inhibition of mTORC1 signaling in human MDA-MB-231 cells assessed as intracellular UDP-glucose accumulation after 7 to 24 hrs by 1H-MRS analysis. It counts as cell-based. In outline: as §6
Data set [37] has as its system MDA-MB-231. Put plainly: Inhibition of mTORC1 signaling in human MDA-MB-231 cells assessed as intracellular UDP N-acetylglucosamine accumulation after 7 to 24 hrs by 1H-MRS analysis. Format: cell-based. In outline:
as §6

For orientation: IC50 means the concentration that inhibits the measured activity by half. For the compound `CCCCCCCCOc1ccc2[nH]cc(CCN)c2c1`, the IC50 in the data set on MDA-MB-231 [1] was found to be 7.3 µM; with MCF7 [2] it was 13 µM.
For `NCCc1c[nH]c2ccc(OCCCCCCCCCBr)cc12`, in that order: 10 µM and 17 µM.
The corresponding values for `NCCc1c[nH]c2ccc(OCc3cccc(COc4ccc5[nH]cc(CCN)c5c4)c3)cc12` are 18 µM and 22 µM.
For `CCCCCCCCCCCCOc1cccc2[nH]cc(CCN)c12`, in that order: 4.1 µM and 5 µM.
Consider `CCCCCCCCCCCOc1ccc2[nH]cc(CCN)c2c1`, for which the values for the IC50 with MDA-MB-231 [1] and in the data set with MCF7 [2] were 4.4 µM and 6.1 µM, respectively.
For `CCCCCCCCCOc1cccc2c(CCN)c[nH]c12`, in that order: 8 µM and 15 µM.
With `CCCCCCCCCCCCOc1ccc2[nH]cc(CCN)c2c1.Cl`, the concentration for half-maximal inhibition (IC50) worked out at 4.6 µM in the data set with MDA-MB-231 [1] and 5.1 µM with MCF7 [2]. In addition, the outcome with MDA-MB-231 [3], with MDA-MB-231 [6], in the data set on MDA-MB-157 [7], with MDA-MB-157 [8], in the data set on MDA-MB-157 [9] and in the data set on MDA-MB-157 [10] was Active. The result (with MDA-MB-157 [11]; in data set [12]; in data set [13]; in data set [14]; in data set [15]) was Active. Further, the result in the data set with MDA-MB-231 [4] was inactive. Moreover, the Activity result in the data set with MDA-MB-231 [5] was “Dose-dependent effect”; with MDA-MB-231 [21], “Non-Toxic”; in the data set on MDA-MB-231 [22], “Non-Toxic”. The inhibition entry in the data set on MDA-MB-231 [16], in the data set with MDA-MB-231 [17], with MDA-MB-231 [18], in the data set on MDA-MB-231 [19], in the data set with MDA-MB-231 [20] and in the data set with MDA-MB-231 [23] was “Active” throughout. For the same compound, the inhibition result in the data set with MDA-MB-157 [24], in the data set on MDA-MB-231 [29], in the data set on MDA-MB-231 [30], with MDA-MB-231 [31], in the data set with MDA-MB-231 [32] and in the data set on MDA-MB-231 [33] was “Active” each time. Further, the inhibition entry with MDA-MB-231 [34], with MDA-MB-231 [35], in the data set with MDA-MB-231 [36] and in the data set on MDA-MB-231 [37] was “Active” throughout. The inhibition entry with MDA-MB-231 [25], in the data set on MCF7 [26], in the data set with MDA-MB-231 [27] and in the data set on MDA-MB-157 [28] was “inactive” throughout.
For `NCCc1c[nH]c2ccc(OCc3ccc(COc4ccc5[nH]cc(CCN)c5c4)cc3)cc12`, the IC50 with MDA-MB-231 [1] is 20 µM; in the data set on MCF7 [2], 24 µM.
The corresponding values for `NCCc1c[nH]c2ccccc12` [TRYPTAMINE] are more than 50 µM and more than 50 µM.
